Laboratory results as given in ChEMBL document CHEMBL4118033, “Total Synthesis, Configuration Assignment, and Cytotoxic Activity Evaluation of Protulactone A” (J Nat Prod, 2017).
Activity calls are given as the source filed them.

Legend:
Assay type in all cases: functional, cell-based
CCRF-CEM = assay: Antiproliferative activity against human CCRF-CEM cells at 10 uM incubated for 48 hrs by sulforhodamine B assay
How it was run: (§1)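 Run by the NCI Developmental Therapeutics Program (Division of Cancer Treatment and Diagnosis) as part of the NCI60 human tumour cell line panel screen. Each compound was tested at a single dose of 10 μM. Results are reported as one-dose mean graphs.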

HL-60(TB) = assay: Antiproliferative activity against human HL-60(TB) cells at 10 uM incubated for 48 hrs by sulforhodamine B assay
How it was run: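 Tested within the NCI60 cancer cell line panel screen run by the Developmental Therapeutics Program (Division of Cancer Treatment and Diagnosis, National Cancer Institute). Each stereoisomer was given at a single dose of 10 μM. Results are reported as one-dose mean graphs.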

K562 = assay: Antiproliferative activity against human K562 cells at 10 uM incubated for 48 hrs by sulforhodamine B assay; how it was run: as §1
MOLT-4 = assay: Antiproliferative activity against human MOLT4 cells at 10 uM incubated for 48 hrs by sulforhodamine B assay; how it was run: as §1
RPMI-8226 = assay: Antiproliferative activity against human RPMI8226 cells at 10 uM incubated for 48 hrs by sulforhodamine B assay; how it was run: as §1
SR = assay: Antiproliferative activity against human SR cells at 10 uM incubated for 48 hrs by sulforhodamine B assay
How it was run: (§2)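 Run by the NCI Developmental Therapeutics Program (Division of Cancer Treatment and Diagnosis) as part of the NCI60 human tumour cell line panel. Each compound was tested in vitro at a single dose of 10 μM, and the data are reported as one-dose mean graphs across the panel.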

A549 = assay: Antiproliferative activity against human A549/ATCC cells at 10 uM incubated for 48 hrs by sulforhodamine B assay; how it was run: as §1
HOP-92 = assay: Antiproliferative activity against human HOP92 cells at 10 uM incubated for 48 hrs by sulforhodamine B assay; how it was run: as §1
NCI-H226 = assay: Antiproliferative activity against human NCI-H226 cells at 10 uM incubated for 48 hrs by sulforhodamine B assay; how it was run: as §1
NCI-H322M = assay: Antiproliferative activity against human NCI-H322M cells at 10 uM incubated for 48 hrs by sulforhodamine B assay; how it was run: as §1
NCI-H460 = assay: Antiproliferative activity against human NCI-H460 cells at 10 uM incubated for 48 hrs by sulforhodamine B assay; how it was run: as §1
NCI-H522 = assay: Antiproliferative activity against human NCI-H522 cells at 10 uM incubated for 48 hrs by sulforhodamine B assay; how it was run: as §1
COLO 205 = assay: Antiproliferative activity against human COLO205 cells at 10 uM incubated for 48 hrs by sulforhodamine B assay; how it was run: as §1
HCC 2998 = assay: Antiproliferative activity against human HCC2998 cells at 10 uM incubated for 48 hrs by sulforhodamine B assay; how it was run: as §1
HCT-15 = assay: Antiproliferative activity against human HCT15 cells at 10 uM incubated for 48 hrs by sulforhodamine B assay; how it was run: as §1
HT-29 = assay: Antiproliferative activity against human HT-29 cells at 10 uM incubated for 48 hrs by sulforhodamine B assay; how it was run: as §1
KM12 = assay: Antiproliferative activity against human KM12 cells at 10 uM incubated for 48 hrs by sulforhodamine B assay; how it was run: as §1
SF-268 = assay: Antiproliferative activity against human SF268 cells at 10 uM incubated for 48 hrs by sulforhodamine B assay; how it was run: as §1
SF-295 = assay: Antiproliferative activity against human SF295 cells at 10 uM incubated for 48 hrs by sulforhodamine B assay; how it was run: as §1
SF-539 = assay: Antiproliferative activity against human SF539 cells at 10 uM incubated for 48 hrs by sulforhodamine B assay; how it was run: as §1
SNB-19 = assay: Antiproliferative activity against human SNB19 cells at 10 uM incubated for 48 hrs by sulforhodamine B assay; how it was run: as §1
SNB-75 = assay: Antiproliferative activity against human SNB75 cells at 10 uM incubated for 48 hrs by sulforhodamine B assay; how it was run: as §2
LOX IMVI = assay: Antiproliferative activity against human LOXIMVI cells at 10 uM incubated for 48 hrs by sulforhodamine B assay; how it was run: as §1
Malme-3M = assay: Antiproliferative activity against human MALME-3M cells at 10 uM incubated for 48 hrs by sulforhodamine B assay; how it was run: as §1
M14 = assay: Antiproliferative activity against human M14 cells at 10 uM incubated for 48 hrs by sulforhodamine B assay; how it was run: as §1
MDA-MB-435 = assay: Antiproliferative activity against human MDA-MB-435 cells at 10 uM incubated for 48 hrs by sulforhodamine B assay; how it was run: as §1
SK-MEL-28 = assay: Antiproliferative activity against human SK-MEL-28 cells at 10 uM incubated for 48 hrs by sulforhodamine B assay; how it was run: as §1
SK-MEL-5 = assay: Antiproliferative activity against human SK-MEL-5 cells at 10 uM incubated for 48 hrs by sulforhodamine B assay; how it was run: as §1
UACC-257 = assay: Antiproliferative activity against human UACC257 cells at 10 uM incubated for 48 hrs by sulforhodamine B assay; how it was run: as §2
UACC-62 = assay: Antiproliferative activity against human UACC62 cells at 10 uM incubated for 48 hrs by sulforhodamine B assay; how it was run: as §2
IGROV-1 = assay: Antiproliferative activity against human IGROV1 cells at 10 uM incubated for 48 hrs by sulforhodamine B assay; how it was run: as §1
OVCAR-3 = assay: Antiproliferative activity against human OVCAR3 cells at 10 uM incubated for 48 hrs by sulforhodamine B assay; how it was run: as §1
OVCAR-8 = assay: Antiproliferative activity against human OVCAR8 cells at 10 uM incubated for 48 hrs by sulforhodamine B assay; how it was run: as §1
SK-OV-3 = assay: Antiproliferative activity against human SKOV3 cells at 10 uM incubated for 48 hrs by sulforhodamine B assay; how it was run: as §1
A498 = assay: Antiproliferative activity against human A498 cells at 10 uM incubated for 48 hrs by sulforhodamine B assay; how it was run: as §1
CAKI-1 = assay: Antiproliferative activity against human Caki1 cells at 10 uM incubated for 48 hrs by sulforhodamine B assay; how it was run: as §1
RXF 393 = assay: Antiproliferative activity against human RXF393 cells at 10 uM incubated for 48 hrs by sulforhodamine B assay; how it was run: as §1
UO-31 = assay: Antiproliferative activity against human UO31 cells at 10 uM incubated for 48 hrs by sulforhodamine B assay; how it was run: as §2
PC-3 = assay: Antiproliferative activity against human PC3 cells at 10 uM incubated for 48 hrs by sulforhodamine B assay; how it was run: as §1
DU-145 = assay: Antiproliferative activity against human DU145 cells at 10 uM incubated for 48 hrs by sulforhodamine B assay; how it was run: as §1
Hs-578T = assay: Antiproliferative activity against human Hs 578T cells at 10 uM incubated for 48 hrs by sulforhodamine B assay; how it was run: as §1
BT-549 = assay: Antiproliferative activity against human BT549 cells at 10 uM incubated for 48 hrs by sulforhodamine B assay; how it was run: as §1
T47D = assay: Antiproliferative activity against human T47D cells at 10 uM incubated for 48 hrs by sulforhodamine B assay; how it was run: as §2
MDA-MB-468 = assay: Antiproliferative activity against human MDA-MB-468 cells at 10 uM incubated for 48 hrs by sulforhodamine B assay; how it was run: as §1

Measured: Activity

O=C1C[C@H]2O[C@H]([C@H](O)c3ccccc3)[C@H](O)[C@H]2O1
active: CCRF-CEM | HL-60(TB) | K562 | MOLT-4 | RPMI-8226 | SR | A549 | HOP-92 | NCI-H226 | NCI-H322M | NCI-H460 | NCI-H522 | COLO 205 | HCC 2998 | HCT-15 | HT-29 | KM12 | SF-268 | SF-295 | SF-539 | SNB-19 | SNB-75 | LOX IMVI | Malme-3M | M14 | MDA-MB-435 | SK-MEL-28 | SK-MEL-5 | UACC-257 | UACC-62 | IGROV-1 | OVCAR-3 | OVCAR-8 | SK-OV-3 | A498 | CAKI-1 | RXF 393 | UO-31 | PC-3 | DU-145 | Hs-578T | BT-549 | T47D | MDA-MB-468

CC(=O)O[C@H](C)[C@H]1O[C@H]2CC(=O)O[C@H]2[C@@H]1O
inactive: CCRF-CEM | HL-60(TB) | K562 | MOLT-4 | RPMI-8226 | SR | A549 | HOP-92 | NCI-H226 | NCI-H322M | NCI-H460 | NCI-H522 | COLO 205 | HCC 2998 | HCT-15 | HT-29 | KM12 | SF-268 | SF-295 | SF-539 | SNB-19 | SNB-75 | LOX IMVI | Malme-3M | M14 | MDA-MB-435 | SK-MEL-28 | SK-MEL-5 | UACC-257 | UACC-62 | IGROV-1 | OVCAR-3 | OVCAR-8 | SK-OV-3 | A498 | CAKI-1 | RXF 393 | UO-31 | PC-3 | DU-145 | Hs-578T | BT-549 | T47D | MDA-MB-468

CC(=O)O[C@H](C)[C@@H]1O[C@@H]2CC(=O)O[C@@H]2[C@H]1O
inactive: CCRF-CEM | HL-60(TB) | K562 | MOLT-4 | RPMI-8226 | SR | A549 | HOP-92 | NCI-H226 | NCI-H322M | NCI-H460 | NCI-H522 | COLO 205 | HCC 2998 | HCT-15 | HT-29 | KM12 | SF-268 | SF-295 | SF-539 | SNB-19 | SNB-75 | LOX IMVI | Malme-3M | M14 | MDA-MB-435 | SK-MEL-28 | SK-MEL-5 | UACC-257 | UACC-62 | IGROV-1 | OVCAR-3 | OVCAR-8 | SK-OV-3 | A498 | CAKI-1 | RXF 393 | UO-31 | PC-3 | DU-145 | Hs-578T | BT-549 | T47D | MDA-MB-468
